Among the data in ChEMBL document CHEMBL1153000, “Berbamine derivatives: a novel class of compounds for anti-leukemia activity” (Eur J Med Chem, 2009) are IC50, inhibition and Activity values, retold here.

SMILES strings stand for the structures. Active and inactive are the calls of the source. The calls are words filed in the database; no cut-off is given here.

In general, IC50 refers to the concentration that gives 50% inhibition. Read a low IC50 as higher potency.

Test [1] has as its system K562. The experiment in a line: Cytotoxicity against human imatinib-resistant K562 leukemia cells expressing p210Bcr/Abl and MDR1 at 48 hrs by MTT assay. In kind it is functional, cell-based. As to conditions: K562, 48 h. A digest of the protocol:
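Cells were cultured with 100 µg/ml streptomycin at 37 °C in a humidified 95% air/5% CO2 incubator. Viability was read by MTT after 48 h exposure and counts were taken by hemocytometer. IC50 is the mean of three independent determinations.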
(In general: Tetrazolium assays rely on reduction of a dye to a coloured formazan, in cell work by metabolically active cells.)

In test [2] the test system is K562. The experiment in a line: Inhibition of NF-kappaB translocation from cytoplasm to nucleus in human imatinib-resistant K562 leukemia cells expressing p210Bcr/Ab assessed as disappearance of NF-kappaB p65/relA subunit nuclear level at 0.5 ug/ml after 24 hrs by Western blot analysis.
For test [3], the system named is K562. The experiment in a line: Inhibition of NF-kappaB translocation from cytoplasm to nucleus in human imatinib-resistant K562 leukemia cells expressing p210Bcr/Ab assessed as disappearance of NF-kappaB p65/relA subunit nuclear level at 0.5 ug/ml after 24 hrs by Western blot analysis. The class given is functional, cell-based. The method in brief:
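Leukemia cells were exposed for 24 h (berbamine 8 µg/ml; derivatives 0.5 µg/ml). Nuclear levels of NF-κB p65/relA were analysed by immunoblot with lamin as the nuclear loading control, and total p65 was also assessed.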
Background: In western blotting, separated proteins are transferred to a membrane and probed.

Test [4] deals with K562. As to the kind of experiment: Cell cycle arrest in human imatinib-resistant K562 leukemia cells expressing p210Bcr/Ab assessed as accumulation at G0/G1 phase at 2 ug/ml after 48 hrs by flow cytometry. In kind it is functional. A digest of the protocol: (§1)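 K562-R cells (MDR1-expressing) were treated with 1.0 or 2.0 µg/ml for 48 h, then harvested, PBS-washed, fixed in ice-cold 70% ethanol at 4 °C overnight, and stained with 50 µg/ml propidium iodide. Flow cytometry gave the percentage of cells in G0/G1, S and G2/M, with the sub-G1 fraction scored as apoptotic.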
(In general: A flow cytometer gives signals particle by particle.)

For test [5], the system named is K562. The experiment in a line: Cell cycle arrest in human imatinib-resistant K562 leukemia cells expressing p210Bcr/Ab assessed as accumulation at G0/G1 phase at 1 ug/ml after 48 hrs by flow cytometry. In kind it is functional. The method in brief:
as §1

For test [6], the system named is K562. The experiment in a line: Cell cycle arrest in human imatinib-resistant K562 cells assessed as accumulation at G2/M phase at 2 ug/ml after 48 hrs by flow cytometry. The class given is functional. A digest of the protocol: as §1
In test [7] the test system is K562. As to the kind of experiment: Cell cycle arrest in human imatinib-resistant K562 leukemia cells expressing p210Bcr/Ab assessed as accumulation at S phase at 2 ug/ml after 48 hrs by flow cytometry. The class given is functional. The method in brief:
as §1

Test [8] has as its system K562. The experiment in a line: Induction of apoptosis in human imatinib-resistant K562 leukemia cells expressing p210Bcr/Abl at 2 ug/ml after 48 hrs by flow cytometry. In kind it is functional. The method in brief: as §1
The test system of test [9] is K562. As to the kind of experiment: Induction of apoptosis in human imatinib-resistant K562 cells expressing p210Bcr/Abl at 1 ug/ml after 48 hrs by flow cytometry. The class given is functional. A digest of the protocol:
as §1

The test system of test [10] is K562. The experiment in a line: Cell cycle arrest in human imatinib-resistant K562 leukemia cells expressing p210Bcr/Ab assessed as accumulation at S phase at 1 ug/ml after 48 hrs by flow cytometry. The class given is functional. A digest of the protocol:
as §1

The test system of test [11] is K562. As to the kind of experiment: Cell cycle arrest in human imatinib-resistant K562 leukemia cells expressing p210Bcr/Ab assessed as accumulation at G2/M phase at 1 ug/ml after 48 hrs by flow cytometry. In kind it is functional. The method in brief:
as §1

In the case of `COc1cc2c3cc1Oc1c(OC)c(OC)cc4c1[C@@H](Cc1ccc(OCc5ccc([N+](=O)[O-])cc5)c(c1)Oc1ccc(cc1)C[C@@H]3N(C)CC2)N(C)CC4`, the IC50 in test [1] amounted to 360 nM.
On the same count and under the same terms, then `COc1cc2c3cc1Oc1c(OC)c(OC)cc4c1[C@@H](Cc1ccc(OC(C)=O)c(c1)Oc1ccc(cc1)C[C@@H]3N(C)CC2)N(C)CC4`, with 6600 nM.
Same read-out and setting: then `COc1cc2c3cc1Oc1c(OC)c(OC)cc4c1[C@@H](Cc1ccc(OC(=O)c5cc([N+](=O)[O-])cc([N+](=O)[O-])c5)c(c1)Oc1ccc(cc1)C[C@@H]3N(C)CC2)N(C)CC4`, with 3750 nM.
As for `COc1cc2c3cc1Oc1c(OC)c(OC)cc4c1[C@@H](Cc1ccc(OS(=O)(=O)c5ccccc5)c(c1)Oc1ccc(cc1)C[C@@H]3N(C)CC2)N(C)CC4`, the half-inhibitory concentration (IC50) in test [1] is 1990 nM.
`COc1cc2c3cc1Oc1c(OC)c(OC)cc4c1[C@@H](Cc1ccc(OC(=O)c5ccc(Cl)cc5)c(c1)Oc1ccc(cc1)C[C@@H]3N(C)CC2)N(C)CC4` returned an IC50 in test [1] of 980 nM. Further, the inhibition result in [2] and in test [3] was “Active” each time.
Molecule `COc1ccc(C(=O)Oc2ccc3cc2Oc2ccc(cc2)C[C@H]2c4cc(c(OC)cc4CCN2C)Oc2c(OC)c(OC)cc4c2[C@@H](C3)N(C)CC4)cc1` showed an IC50 in [1] of 550 nM. For the same molecule, the inhibition entry in test [2] and in test [3] was “Active” throughout.
Take `C=C(C)C(=O)Oc1ccc2cc1Oc1ccc(cc1)C[C@H]1c3cc(c(OC)cc3CCN1C)Oc1c(OC)c(OC)cc3c1[C@@H](C2)N(C)CC3`: inhibition in test [1] was half-maximal at 3810 nM (IC50).
Still for that read-out and setting: next, `COc1cc2c3cc1Oc1c(OC)c(OC)cc4c1[C@@H](Cc1ccc(OC(=O)c5cccc(F)c5)c(c1)Oc1ccc(cc1)C[C@@H]3N(C)CC2)N(C)CC4`: 1970 nM; `COc1cc2c3cc1Oc1c(OC)c(OC)cc4c1[C@@H](Cc1ccc(OC(=O)c5ccccc5Cl)c(c1)Oc1ccc(cc1)C[C@@H]3N(C)CC2)N(C)CC4`: 600 nM; `COc1cc2c3cc1Oc1c(OC)c(OC)cc4c1[C@@H](Cc1ccc(OC(=O)c5ccccc5)c(c1)Oc1ccc(cc1)C[C@@H]3N(C)CC2)N(C)CC4`: 2160 nM.
On the same count and under the same terms, then `COc1cc2c3cc1Oc1c(OC)c(OC)cc4c1[C@@H](Cc1ccc(OCCCBr)c(c1)Oc1ccc(cc1)C[C@@H]3N(C)CC2)N(C)CC4`, with 1660 nM; and `CCOc1ccc2cc1Oc1ccc(cc1)C[C@H]1c3cc(c(OC)cc3CCN1C)Oc1c(OC)c(OC)cc3c1[C@@H](C2)N(C)CC3`, with 3140 nM.
With `COc1cc2c3cc1Oc1c(OC)c(OC)cc4c1[C@@H](Cc1ccc(O)c(c1)Oc1ccc(cc1)C[C@@H]3N(C)CC2)N(C)CC4` [BERBAMINE], the IC50 in [1] was determined as 8930 nM. Moreover, the inhibition result in [2] and in test [3] was “Active” in each case.
Take `COc1cc2c3cc1Oc1c(OC)c(OC)cc4c1[C@@H](Cc1ccc(OC(=O)CCl)c(c1)Oc1ccc(cc1)C[C@@H]3N(C)CC2)N(C)CC4`: the IC50 in test [1] is 2700 nM.
In the case of `COc1cc2c3cc1Oc1c(OC)c(OC)cc4c1[C@@H](Cc1ccc(OC(=O)c5cccc(CCl)c5)c(c1)Oc1ccc(cc1)C[C@@H]3N(C)CC2)N(C)CC4`, 500 nM corresponded to half-maximal inhibition in test [1] (IC50).
On to `COc1cc2c3cc1Oc1c(OC)c(OC)cc4c1[C@@H](Cc1ccc(OC(=O)c5ccccc5Br)c(c1)Oc1ccc(cc1)C[C@@H]3N(C)CC2)N(C)CC4`, for which, in [1], half-maximal inhibition (IC50) required 780 nM.
Molecule `COc1cc2c3cc1Oc1c(OC)c(OC)cc4c1[C@@H](Cc1ccc(OCc5ccc(Cl)nc5)c(c1)Oc1ccc(cc1)C[C@@H]3N(C)CC2)N(C)CC4` registered an IC50 in [1] of 400 nM.
For `COc1cc2c3cc1Oc1c(OC)c(OC)cc4c1[C@@H](Cc1ccc(OC(=O)c5cc(OC)c(OC)c(OC)c5)c(c1)Oc1ccc(cc1)C[C@@H]3N(C)CC2)N(C)CC4`, the IC50 in test [1] is 690 nM. Besides, the inhibition result in [2] and in test [3] was “Active” throughout.
Regarding `COc1cc2c3cc1Oc1c(OC)c(OC)cc4c1[C@@H](Cc1ccc(OC(=O)c5cc6ccccc6[nH]5)c(c1)Oc1ccc(cc1)C[C@@H]3N(C)CC2)N(C)CC4`, in test [1], half-maximal inhibition (IC50) was put at 460 nM.
As to `COc1cc2c3cc1Oc1c(OC)c(OC)cc4c1[C@@H](Cc1ccc(OCc5cc(OC)c(OC)c(OC)c5)c(c1)Oc1ccc(cc1)C[C@@H]3N(C)CC2)N(C)CC4`, the IC50 in [1] was determined as 1530 nM.
The same measure, in the same setting: next, `COc1cc2c3cc1Oc1c(OC)c(OC)cc4c1[C@@H](Cc1ccc(OC(=O)Cc5cc(F)c(F)cc5F)c(c1)Oc1ccc(cc1)C[C@@H]3N(C)CC2)N(C)CC4`: 3020 nM; `COc1cc2c3cc1Oc1c(OC)c(OC)cc4c1[C@@H](Cc1ccc(OS(C)(=O)=O)c(c1)Oc1ccc(cc1)C[C@@H]3N(C)CC2)N(C)CC4`: 4740 nM; `COc1cc2c3cc1Oc1c(OC)c(OC)cc4c1[C@@H](Cc1ccc(OCc5ccc(Br)cc5)c(c1)Oc1ccc(cc1)C[C@@H]3N(C)CC2)N(C)CC4`: 710 nM.
The same measure, in the same setting: then `COc1cc2c3cc1Oc1c(OC)c(OC)cc4c1[C@@H](Cc1ccc(OCc5ccccc5)c(c1)Oc1ccc(cc1)C[C@@H]3N(C)CC2)N(C)CC4`, with 800 nM.
On the same count and under the same terms, then `COc1cc2c3cc1Oc1c(OC)c(OC)cc4c1[C@@H](Cc1ccc(OC(=O)c5ccc(Br)cc5)c(c1)Oc1ccc(cc1)C[C@@H]3N(C)CC2)N(C)CC4`, with 400 nM; and `COc1cc2c3cc1Oc1c(OC)c(OC)cc4c1[C@@H](Cc1ccc(OC(=O)c5ccc([N+](=O)[O-])cc5)c(c1)Oc1ccc(cc1)C[C@@H]3N(C)CC2)N(C)CC4` [E6 BERBAMINE], with 2130 nM.
`COc1cc2c3cc1Oc1c(OC)c(OC)cc4c1[C@@H](Cc1ccc(OC(=O)c5ccccc5C)c(c1)Oc1ccc(cc1)C[C@@H]3N(C)CC2)N(C)CC4`: the Activity is on record as 20.04% in test [4]; 32.37% in test [5]; 6.01% in test [6]; 22.89% in test [7]; 51.91% in test [8]; 31.71% in [9]. For the same molecule, the Activity in test [10] is listed as 29.28%; in test [11], 7.3%. Also, the IC50 in [1] was found to be 690 nM. Further, the inhibition result in test [2] and in test [3] was “Active” throughout.
For the molecule `COc1cc2c3cc1Oc1c(OC)c(OC)cc4c1[C@@H](Cc1ccc(OC(=O)C(C)(C)C)c(c1)Oc1ccc(cc1)C[C@@H]3N(C)CC2)N(C)CC4`, the IC50 in [1] came to 1010 nM.
The same measure, in the same setting: next, `COc1cc2c3cc1Oc1c(OC)c(OC)cc4c1[C@@H](Cc1ccc(OC(=O)Cc5ccccc5)c(c1)Oc1ccc(cc1)C[C@@H]3N(C)CC2)N(C)CC4`: 2230 nM; `COc1cc2c3cc1Oc1c(OC)c(OC)cc4c1[C@@H](Cc1ccc(OC(=O)c5cccc(C(F)(F)F)c5)c(c1)Oc1ccc(cc1)C[C@@H]3N(C)CC2)N(C)CC4`: 890 nM.
On the same count and under the same terms, next, `CCOCCCCOc1ccc2cc1Oc1ccc(cc1)C[C@H]1c3cc(c(OC)cc3CCN1C)Oc1c(OC)c(OC)cc3c1[C@@H](C2)N(C)CC3`: 4080 nM; `COc1cc2c3cc1Oc1c(OC)c(OC)cc4c1[C@@H](Cc1ccc(OC(=O)c5ccco5)c(c1)Oc1ccc(cc1)C[C@@H]3N(C)CC2)N(C)CC4`: 2780 nM.
